# From PubChem
# Hits are enriched below; roughly 3.1% of the tested compounds scored in any of these assays.
# hERG rescue – hERG rescue from dofetilide block, primary screen, cell-based, CHO-hERG, FluxOR thallium flux, dofetilide IC70. activation (rescue from dofetilide block), less the hit threshold, % at 10 µM. Voltage-gated inwardly rectifying potassium channel KCNH2 (Homo sapiens), Q12809. 0.51% of 310,000 active. dofetilide IC70 present;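 active = activation above the mean of controls blocked by dofetilide plus 5 SD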;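 note: thallium influx through hERG after potassium depolarization seen as dye fluorescence rise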
# KCNQ1 pot – potentiators or activators of KCNQ1 channel, primary screen, cell-based, thallium flux, high-throughput; AID 2648, 2010; B-score at 10 µM; Potassium voltage-gated channel subfamily KQT member 1 (Homo sapiens), P51787; CHO-K1 KCNQ1, thallium flux FluxOR fluorescence; stronger effect = higher value; 0.35% of 310,000 active;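 active = fluorescence ratio B-score, a plate-corrected score, at least three library SD, with initial intensity B-score within 5 SD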
# Target sequence (P51787 whole entry, looked up): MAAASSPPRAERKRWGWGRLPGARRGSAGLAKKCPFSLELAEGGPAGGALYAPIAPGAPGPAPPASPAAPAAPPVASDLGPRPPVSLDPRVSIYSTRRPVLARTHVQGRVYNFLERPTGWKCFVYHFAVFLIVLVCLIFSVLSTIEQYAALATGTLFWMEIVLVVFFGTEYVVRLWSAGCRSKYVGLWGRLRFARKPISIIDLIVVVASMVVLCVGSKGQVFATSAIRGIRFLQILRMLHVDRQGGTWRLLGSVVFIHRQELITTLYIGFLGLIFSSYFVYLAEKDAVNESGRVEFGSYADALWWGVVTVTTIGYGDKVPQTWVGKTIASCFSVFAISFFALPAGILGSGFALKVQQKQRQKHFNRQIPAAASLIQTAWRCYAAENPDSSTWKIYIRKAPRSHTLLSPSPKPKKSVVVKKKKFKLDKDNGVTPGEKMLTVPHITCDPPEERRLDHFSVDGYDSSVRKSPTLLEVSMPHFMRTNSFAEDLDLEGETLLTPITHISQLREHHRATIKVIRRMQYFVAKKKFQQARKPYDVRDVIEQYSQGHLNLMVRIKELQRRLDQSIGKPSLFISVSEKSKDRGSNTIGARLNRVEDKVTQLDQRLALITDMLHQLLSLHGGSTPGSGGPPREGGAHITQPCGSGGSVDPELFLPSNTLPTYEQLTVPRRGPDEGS
#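 assay system = KCNQ1-transfected CHO-K1 cells | medium = assay buffer with matched DMSO | probe or stimulus = depolarizing K+/Tl+ stimulus, K2SO4 and Tl2SO4 each 12.5 mM in 5x stock | dosing = single dose | incubation = dye 90 min, compound 20 min, room temperature | detection = kinetic FluxOR fluorescence, 10 s baseline plus 110 s post-stimulus | evaluation = ratio B score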
# KCNQ1 inh – inhibitors of human KCNQ1 channel, primary screen, cell-based, thallium flux, high-throughput; B-score at 10 µM; CHO-K1 KCNQ1, FluxOR thallium flux fluorescence; stronger effect = higher value; 1.3% of 310,000 active; Potassium voltage-gated channel subfamily KQT member 1 (Homo sapiens), P51787;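 active = compounds whose thallium flux B-score, printed positive for inhibition, exceeds three library SD while starting fluorescence stays within three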;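 note: channel opened by potassium depolarization with thallium stimulus after 20 min compound exposure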
# KCNK9 inh – KCNK9 potassium channel inhibitors, primary screen, HEK293 cells, thallium flux. Potassium channel subfamily K member 9 (Homo sapiens), Q9NPC2. FluxOR thallium flux fluorescence; stronger effect = lower value. B-score at 10 µM. 1.2% of 310,000 active. AID 488922, 2010;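 active = ratio B-score over 3 SD below the library mean, with starting fluorescence within 5 SD of its mean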;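 note: negative B-score means less thallium flux so channel inhibition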
# KCNK3 block – human KCNK3 channel inhibitors, primary screen, CHO cells, FluxOR thallium flux, B-score. B-score at 10 µM. Potassium channel subfamily K member 3 (Homo sapiens), O14649. 0.84% of 340,000 active. FluxOR fluorescence; stronger effect = lower value;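 active = B-score under library mean minus 4 SD, starting fluorescence ratio at most library mean plus 5 SD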;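 note: more negative B-score means stronger inhibition of thallium flux through KCNK3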
# KCNK9 block conf – KCNK9 potassium channel inhibitors, confirmation, HEK293 cells, thallium flux, duplicate; shares compounds with KCNK9 inh; FluxOR thallium flux fluorescence; inhibition, % at 10 µM; 43% of 4,900 active; AID 492992, 2010;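 active = thallium signal inhibited by more than 5 SD of the compound-free buffer control wells, on both duplicate plates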
# Kir21 sel – mouse Kir2.1 channel inhibition, confirmation, selectivity assay for KCNK9 modulator project, cell-based, HEK293, thallium flux; shares compounds with KCNK9 inh; Kir2.1 cells, FluxOR thallium flux fluorescence; inhibition, % at 10 µM; 4% of 4,900 active; AID 492993, 2010;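 active = thallium signal drop more than 5 SD beyond the mean of the no-compound control wells, seen in both duplicate plates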;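 note: signal is fluorescence rise after thallium addition divided by baseline fluorescence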
# KCNK9 uninduced – thallium flux in non-induced HEK293 cells, confirmation, counter-screen for KCNK9 inhibitor project, cell-based, second counter screen, non-induced KCNK9-HEK293; 40% of 4,900 active; FluxOR thallium flux; shares compounds with KCNK9 inh; inhibition, % at 10 µM;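 active = thallium signal drop beyond 5 SD of the untreated control mean, on both duplicate plates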
# Numbers stand for hits; n = inactive; x = no result shown.
SMILES,hERG rescue,KCNQ1 pot,KCNQ1 inh,KCNK9 inh,KCNK3 block,KCNK9 block conf,Kir21 sel,KCNK9 uninduced
Cc1nc2ncnn2c(N2CCCC(C(=O)Nc3ccccc3Br)C2)c1C (stereo not given),n,n,n,n,n,x,x,x
COC(=O)c1c(NC(NC(=O)CC(C)C)C(Cl)(Cl)Cl)sc2c1CCC2 (stereo not given),n,n,n,-9.7,n,n,n,49%
CCc1ccc(C(=O)N2CCC(c3nc4ccccc4s3)CC2)cc1,n,n,n,n,n,n,n,n
CC(C)(C)c1ccc(OCCOc2ccc(C(C)(C)C)cc2NC=O)c(NC=O)c1,n,n,n,-8.2,n,34%,n,n
Cc1c(N2C(=O)/C(=C/c3cccc4ccccc34)SC2=S)c(=O)n(-c2ccccc2)n1C,n,n,n,n,n,x,x,x
FC(F)(F)c1cccc(Oc2nc(-c3ccccc3)nnc2C(F)(F)F)c1,n,n,n,n,n,x,x,x
COc1ccc(/C=C2/SC(=S)N(NS(=O)(=O)c3ccc(C)cc3)C2=O)cc1,n,12,n,n,n,n,n,n
CC1=CC2=NC(=O)/C(=C\c3cc(C)n(-c4cccc(Cl)c4)c3C)C(=N)N2O1,n,n,n,n,n,x,x,x
Fc1ccc2c(c1)C1C=CCC1C(c1cc3c(cc1Br)OCO3)N2 (stereo not given),n,n,n,-13,n,49%,n,48%
Cc1ccc2nc(NC(=O)c3ccco3)sc2c1,n,n,n,n,n,x,x,x
Cc1cc(OCc2cc(C(=O)N3CCN(CC4CC4)CC3)no2)cc(C)c1Cl,n,n,n,n,n,x,x,x
N#C/C(=C\c1c(Cl)cccc1Cl)c1nc2ccccc2[nH]1,n,n,n,-8.8,n,46%,n,n
Cc1nc(C(=O)N2CCc3c([nH]c4ccccc34)C2c2cc(F)ccc2F)cs1 (stereo not given),n,n,n,-10,n,46%,n,31%
COc1cccc(C(=O)Nc2cccc3ccccc23)c1,n,n,n,n,n,x,x,x
CCNC(=O)c1c(NC(=O)c2cc(-c3cc(C)cc(C)c3O)n[nH]2)sc2c1CCCC2,x,x,x,x,n,x,x,x
CCOc1ccccc1NC(=O)c1ccc(Cl)c(NC(=O)CC(c2ccccc2)c2ccccc2)c1,n,n,n,-9.9,n,49%,n,30%
CC1CCc2c(sc(NC(=O)c3ccc(Cn4cc([N+](=O)[O-])cn4)o3)c2C#N)C1 (stereo not given),n,n,n,-16,n,46%,n,30%
COc1c(C=NNC(N)=O)c(OC)c(OC)c2c1CCO2,x,x,x,x,n,x,x,x
CC(C)Oc1ccc(C(=O)/C(=C\c2cccs2)c2nc3ccccc3o2)cc1,n,n,n,n,n,n,n,n
C=C(C)[C@@H]1CC=C(CN2CCN(Cc3ccccc3)CC2)CC1,n,n,n,n,n,x,x,x
CCOc1ccc(N=C2SC(C(=O)Nc3ccccc3C#N)C(N)=C2C(=O)Nc2ccc(Cl)cc2)cc1 (stereo not given),n,n,n,n,n,x,x,x
COc1cccc(NC(=O)Nc2ccncc2)c1,n,n,n,n,n,x,x,x
